The source of these data is ChEMBL document CHEMBL2203244, “Discovery and optimization of a series of 2-aminothiazole-oxazoles as potent phosphoinositide 3-kinase γ inhibitors” (Bioorg Med Chem Lett, 2012).

The structures appear in SMILES notation. Values after ≈ are worked out from the molar mass of the structure shown.

Series [1] concerns the target T1, Phosphatidylinositol 4,5-bisphosphate 3-kinase catalytic subunit gamma isoform (Homo sapiens, UniProt P48736). The experiment in a line: Inhibition of human PI3Kgamma using phosphatidylinositol as substrate and [33gammaP]ATP after 2 hrs by scintillation counting. An outline of the steps:
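Recombinant human PI3Kγ (20 ng) incubated 2 h at 30 °C with test inhibitor or DMSO in 20 mM Tris–HCl pH 7.4, 5 mM MgCl2, 5 mM DTT, with ATP/[33P]ATP and PtdIns/PtdSer lipid vesicles as substrate. Reaction stopped with 25 mM EDTA. Product captured on phospholipid scintillant-coated plates, washed with PBS, and bound radioactivity counted by scintillation.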

The target in series [2] is Phosphatidylinositol 4,5-bisphosphate 3-kinase catalytic subunit gamma isoform (Mus musculus, UniProt Q9JHG7). The experiment in a line: Inhibition of PI3Kgamma in mouse RAW264.7 cells assessed as inhibition of C5a-induced PKB/Akt phosphorylation incubated for 30 mins prior to C5a-induction measured after 5 mins by immunostaining method. Type of series: cell-based. An outline of the steps: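 Raw264.7 murine macrophage-like cells seeded at 8 × 10⁶ per well, grown 24 h, switched to serum-free 0.1% BSA medium for 3 h at 37 °C. Pretreated with or without a range of inhibitor concentrations for 30 min, then stimulated with 5 nM C5a for 5 min at 37 °C. PKB/Akt phosphorylation scored as the cellular read-out.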
Chain of Phosphatidylinositol 4,5-bisphosphate 3-kinase catalytic subunit gamma isoform (Mus musculus, UniProt Q9JHG7) (Q9JHG7 whole entry, canonical isoform): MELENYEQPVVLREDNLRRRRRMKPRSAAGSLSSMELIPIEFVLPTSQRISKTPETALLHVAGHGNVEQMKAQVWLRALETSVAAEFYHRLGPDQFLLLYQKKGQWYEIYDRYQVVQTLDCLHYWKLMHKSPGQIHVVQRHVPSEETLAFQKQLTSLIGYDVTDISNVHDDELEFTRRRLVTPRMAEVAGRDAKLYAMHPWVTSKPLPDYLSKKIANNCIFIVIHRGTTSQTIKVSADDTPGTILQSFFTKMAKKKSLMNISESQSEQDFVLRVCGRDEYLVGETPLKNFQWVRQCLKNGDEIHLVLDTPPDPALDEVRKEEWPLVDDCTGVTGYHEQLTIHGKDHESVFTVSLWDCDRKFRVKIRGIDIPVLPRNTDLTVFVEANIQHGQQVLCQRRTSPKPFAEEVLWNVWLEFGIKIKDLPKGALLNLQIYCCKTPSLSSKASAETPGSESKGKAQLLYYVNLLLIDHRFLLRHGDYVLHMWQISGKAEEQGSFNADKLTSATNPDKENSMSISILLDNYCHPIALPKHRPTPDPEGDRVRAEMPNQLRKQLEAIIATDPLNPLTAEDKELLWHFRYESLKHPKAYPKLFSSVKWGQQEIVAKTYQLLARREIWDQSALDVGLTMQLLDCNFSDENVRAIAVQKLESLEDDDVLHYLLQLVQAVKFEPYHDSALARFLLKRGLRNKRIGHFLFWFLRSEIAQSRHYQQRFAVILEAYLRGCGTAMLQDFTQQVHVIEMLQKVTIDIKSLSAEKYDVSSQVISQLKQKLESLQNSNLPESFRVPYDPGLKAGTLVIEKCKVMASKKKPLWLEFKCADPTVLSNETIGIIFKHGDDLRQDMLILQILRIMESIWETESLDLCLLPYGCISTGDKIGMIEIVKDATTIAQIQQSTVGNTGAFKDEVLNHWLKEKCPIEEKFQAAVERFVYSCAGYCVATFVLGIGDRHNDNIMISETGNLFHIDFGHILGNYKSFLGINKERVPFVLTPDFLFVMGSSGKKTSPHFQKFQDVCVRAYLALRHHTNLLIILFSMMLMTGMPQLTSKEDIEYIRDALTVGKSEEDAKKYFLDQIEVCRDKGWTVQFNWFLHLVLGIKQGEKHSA

For series [3], the target named is Phosphatidylinositol 4,5-bisphosphate 3-kinase catalytic subunit alpha isoform (Homo sapiens, UniProt P42336). The series can be described thus: Inhibition of human PI3Kalpha using phosphatidylinositol as substrate and [33gammaP]ATP after 2 hrs by scintillation counting. An outline of the steps: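 Recombinant human PI3Kα (20 ng) incubated 2 h at 30 °C in 20 mM Tris–HCl pH 7.4, 5 mM MgCl₂, 5 mM DTT with unlabelled ATP plus [γ-³³P]ATP and lipid vesicles of PtdIns and 25 µM PtdSer (final), with inhibitor or DMSO. Stopped with 25 mM EDTA, captured on phospholipid scintillant-coated plate, PBS-washed, bound counts per second read.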
Chain of Phosphatidylinositol 4,5-bisphosphate 3-kinase catalytic subunit alpha isoform (P42336 whole entry, canonical isoform): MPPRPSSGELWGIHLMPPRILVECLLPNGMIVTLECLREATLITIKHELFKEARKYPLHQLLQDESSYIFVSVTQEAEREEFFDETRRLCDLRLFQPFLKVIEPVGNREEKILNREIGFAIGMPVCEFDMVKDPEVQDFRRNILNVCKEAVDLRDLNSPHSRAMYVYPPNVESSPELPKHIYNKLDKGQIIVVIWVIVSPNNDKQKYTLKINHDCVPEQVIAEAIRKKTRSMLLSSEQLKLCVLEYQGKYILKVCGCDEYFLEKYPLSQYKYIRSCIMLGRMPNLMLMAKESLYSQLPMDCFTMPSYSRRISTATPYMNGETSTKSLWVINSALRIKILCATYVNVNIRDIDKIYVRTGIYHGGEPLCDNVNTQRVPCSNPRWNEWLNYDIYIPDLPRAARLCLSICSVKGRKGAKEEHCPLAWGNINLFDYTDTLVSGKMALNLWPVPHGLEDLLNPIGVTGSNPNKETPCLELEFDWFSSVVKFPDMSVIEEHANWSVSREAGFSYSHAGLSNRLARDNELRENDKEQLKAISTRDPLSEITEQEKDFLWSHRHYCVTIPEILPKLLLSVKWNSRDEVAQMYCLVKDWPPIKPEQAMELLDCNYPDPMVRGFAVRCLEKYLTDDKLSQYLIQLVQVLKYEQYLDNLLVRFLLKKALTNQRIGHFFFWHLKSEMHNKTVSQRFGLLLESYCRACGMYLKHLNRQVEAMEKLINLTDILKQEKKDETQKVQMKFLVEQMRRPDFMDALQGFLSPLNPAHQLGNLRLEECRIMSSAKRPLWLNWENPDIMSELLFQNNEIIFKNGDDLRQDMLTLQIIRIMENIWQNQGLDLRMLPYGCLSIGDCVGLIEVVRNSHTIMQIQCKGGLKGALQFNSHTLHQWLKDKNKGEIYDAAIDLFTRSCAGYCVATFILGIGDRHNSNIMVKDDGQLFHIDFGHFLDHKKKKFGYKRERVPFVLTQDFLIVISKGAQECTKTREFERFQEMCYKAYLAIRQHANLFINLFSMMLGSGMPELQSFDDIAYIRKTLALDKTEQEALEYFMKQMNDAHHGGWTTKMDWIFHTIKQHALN

A further series is filed under the species Homo sapiens. The experiment in a line: Selectivity ratio of IC50 for human PI3Kalpha to IC50 for human PI3Kgamma. An outline of the steps:
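Human PI3Kα and PI3Kγ (20 ng each) assayed by the same radiometric lipid-kinase procedure: 2 h at 30 °C, pH 7.4 Tris buffer with MgCl2 and DTT, [33P]ATP and PtdIns/PtdSer vesicles, stopped with EDTA, captured on scintillant-coated plates and counted. Ratio taken as the PI3Kα IC50 divided by the PI3Kγ IC50.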

Series [4] is described as follows: Permeability of the compound at pH 6.2 by PAMPA assay. Type of series: ADME. As to conditions: read-out: permeability. The gist of the method: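 PAMPA membrane permeability measured at pH 6.2, reported as Pe in cm/s.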
A general note: The PAMPA barrier holds no transporters, so it reflects passive diffusion.

A short description of series [5]: Aqueous solubility of the compound. Type of series: physicochemical. As to conditions: water (aqueous). An outline of the steps:
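Solubility determined in water.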

For series [6], the target named is T1, Phosphatidylinositol 4,5-bisphosphate 3-kinase catalytic subunit gamma isoform.

T1 sequence (P48736 whole entry, canonical isoform): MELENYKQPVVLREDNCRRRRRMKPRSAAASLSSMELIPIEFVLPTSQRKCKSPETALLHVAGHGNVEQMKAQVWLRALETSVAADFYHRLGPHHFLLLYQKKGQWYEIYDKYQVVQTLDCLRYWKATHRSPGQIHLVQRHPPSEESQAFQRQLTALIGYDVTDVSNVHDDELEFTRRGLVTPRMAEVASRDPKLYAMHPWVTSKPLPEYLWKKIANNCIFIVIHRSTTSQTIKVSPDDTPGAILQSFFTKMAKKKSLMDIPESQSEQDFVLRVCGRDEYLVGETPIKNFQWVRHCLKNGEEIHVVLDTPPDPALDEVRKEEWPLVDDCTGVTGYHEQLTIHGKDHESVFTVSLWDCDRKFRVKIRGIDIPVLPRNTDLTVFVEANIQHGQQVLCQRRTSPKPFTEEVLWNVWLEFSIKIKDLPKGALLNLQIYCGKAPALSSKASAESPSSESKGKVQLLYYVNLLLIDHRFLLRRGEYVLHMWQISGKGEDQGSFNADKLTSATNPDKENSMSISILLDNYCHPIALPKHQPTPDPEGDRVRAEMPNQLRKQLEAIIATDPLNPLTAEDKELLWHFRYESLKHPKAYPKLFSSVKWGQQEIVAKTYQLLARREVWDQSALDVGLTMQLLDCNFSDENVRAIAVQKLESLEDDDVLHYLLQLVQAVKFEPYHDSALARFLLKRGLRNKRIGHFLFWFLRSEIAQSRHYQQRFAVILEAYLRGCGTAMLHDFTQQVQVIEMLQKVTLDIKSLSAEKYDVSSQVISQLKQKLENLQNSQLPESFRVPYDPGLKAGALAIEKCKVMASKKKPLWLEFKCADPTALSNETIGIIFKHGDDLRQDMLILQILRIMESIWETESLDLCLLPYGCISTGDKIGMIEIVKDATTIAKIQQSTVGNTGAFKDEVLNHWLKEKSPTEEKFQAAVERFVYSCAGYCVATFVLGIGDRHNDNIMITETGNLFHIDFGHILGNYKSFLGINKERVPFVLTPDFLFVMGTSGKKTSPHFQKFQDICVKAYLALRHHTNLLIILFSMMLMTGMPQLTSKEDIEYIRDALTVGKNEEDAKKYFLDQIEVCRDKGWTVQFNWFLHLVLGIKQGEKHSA

Turning to `CC(=O)Nc1nc(C)c(-c2cnc(CC(F)(F)F)o2)s1`, the half-maximal inhibitory concentration (IC50) – broadly, the concentration at which inhibition is half-maximal – stood at 10 nM in series [1], 88 nM in series [2] and 43 nM in series [3]. Further, the Ratio IC50 in the series listed under Homo sapiens was 4.
As for `CC(=O)Nc1nc(C)c(-c2cnc(N(C)C)o2)s1`, the IC50 in series [1] amounted to 46 nM; in series [2] it was 1220 nM.
In series [1], `CC(=O)Nc1nc(C)c(-c2cnc(Nc3ccc(Cl)cc3)o2)s1` yielded an IC50 of 346 nM.
Take `CC(=O)Nc1nc(C)c(-c2cnc(Nc3cccc(C(=O)O)c3)o2)s1`: the Papp in series [4] is 1.4 ×10⁻⁶ cm/s. Further, the IC50 was 12 nM in series [1], greater than 10000 nM in series [2] and 328 nM in series [3]. For the same molecule, the Ratio IC50 in the series listed under Homo sapiens was 27.
In the case of `CC(=O)Nc1nc(C)c(-c2cnc(Cc3cccc(C(=O)O)c3)o2)s1`, the IC50 in series [1] is 223 nM; in series [2], greater than 10000 nM.
On the same counts, the results for `CC(=O)Nc1nc(C)c(-c2cnc(Oc3cccnc3)o2)s1` are 117 nM and 1670 nM.
Molecule `CC(=O)Nc1nc(C)c(-c2cnc(CO)o2)s1` had a half-inhibitory concentration (IC50) in series [1] of 161 nM.
For `CC(=O)Nc1nc(C)c(-c2cnc(N3CCCC(O)C3)o2)s1` (stereo not given), the IC50 in series [1] came out at 14 nM; in series [2], 237 nM.
`CC(=O)Nc1nc(C)c(-c2cnc(C)o2)s1` came in with an IC50 in series [1] of 181 nM.
On to `COc1ncc(-c2sc(NC(C)=O)nc2C)o1`, for which the IC50 in series [1] was found to be 250 nM.
For the molecule `CC(=O)Nc1nc(C)c(-c2cnc(C(C)(C)O)o2)s1`, the IC50 worked out at 25 nM in series [1] and 369 nM in series [2].
Consider `CC(=O)Nc1nc(C)c(-c2cnc(-c3cccnc3)o2)s1`, for which the Papp in series [4] was found to be 77.3 ×10⁻⁶ cm/s. Further, the half-inhibitory concentration (IC50) in series [1] turned out to be 3 nM; in series [2], 59 nM; in series [3], 46 nM. In addition, the solubility (in general, the dissolved amount per volume that the medium holds) in series [5] was found to be 0.39 µg/mL (≈ 1.3 µM). Moreover, the Ratio IC50 in the series filed under Homo sapiens came out at 15.
Turning to `CC(=O)Nc1nc(C)c(-c2cnc(S(C)(=O)=O)o2)s1`, the IC50 in series [1] came out at 12 nM; in series [2], 222 nM; in series [3], 195 nM. For the same molecule, the Ratio IC50 in the series filed under Homo sapiens stood at 16.
On the same counts, the results for `CC(=O)Nc1nc(C)c(-c2cnc(Nc3cccnc3)o2)s1` are 12 nM, 431 nM, 102 nM and 9.
For `CC(=O)Nc1nc(C)c(-c2cnc(N3CCOCC3)o2)s1`, the results for the IC50 in series [1] and in series [2] were 24 nM and 599 nM, respectively.
Taken in the same sequence, the figures for `CC(=O)Nc1nc(C)c(-c2cnc(Nc3ccc(Cl)nc3)o2)s1` were 24 nM and 1040 nM.
Regarding `CC(=O)Nc1nc(C)c(-c2csc(Nc3cccc(C(=O)O)c3)n2)s1`, the IC50 in series [6] amounted to 5 nM.
With `CC(=O)Nc1nc(C)c(-c2cnc(Sc3cccnc3)o2)s1`, the IC50 in series [1] was determined as 16 nM; in series [2], 279 nM; in series [3], 112 nM. Besides, the Ratio IC50 in the series listed under Homo sapiens was 7.
Molecule `CC(=O)Nc1nc(C)c(-c2cnc(Cc3cccnc3)o2)s1` displayed an IC50 in series [1] of 95 nM.
Take `CSc1ncc(-c2sc(NC(C)=O)nc2C)o1`: the results for the IC50 in series [1] and in series [2] were 22 nM and 322 nM, respectively.
As for `CC(=O)Nc1nc(C)c(-c2cnc(C(C)(C)C)o2)s1`, in series [4], the Papp turned out to be 88.4 ×10⁻⁶ cm/s. Also, the IC50 stood at 3 nM in series [1], 113 nM in series [2] and 15 nM in series [3]. The molecule also showed a solubility in series [5] of 35.2 µg/mL (≈ 126 µM). In addition, the Ratio IC50 in the series filed under Homo sapiens was 5.
